Screening data (PubChem BioAssay)
TLR9-MyD88 block: TLR9-MyD88 interaction inhibition | Q9NR96+Q99836 | CHO BLA complementation TLR9-MyD88, CCF4 FRET ratio | inhibition, % at 4.98 µM | 340,000 compounds, 0.21% hits;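 active means inhibition above the mean over all tested compounds plus 3 SD, cut at about 21% in these data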
UPR XBP1 act: adaptive UPR (XBP1) activation. CHO-XBP1 luciferase reporter, IRE1-XBP1 UPR activation, luminescence; percent of tunicamycin response, DMSO as zero. activation, % at 20 µM. 330,000 compounds, 0.33% hits. AID 463104;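 active means versus positive control, 20 µM dose yields 30% or more activation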
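Material: IRE1-XBP1 luciferase reporter CHO line / Quantity: one thousand reporter cells per well / Buffer or medium: F12 with 10% serum / Compound: 20 µM single concentration, DMSO 1% / Times: 6 h treatment, 37 °C / Detection: Steady-Glo luciferase glow luminescence, 10 min after reagent addition / Benchmarks: tunicamycin high, DMSO low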
CHOP inh: CHOP inhibition in unfolded protein response. CHO-K1 CHOP-promoter luciferase, tunicamycin-induced, 15-18 h. inhibition, % at 10 µM. 220,000 compounds, 3.8% hits. AID 2732;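 active means compounds that reduced the stress-induced luciferase reporter signal by more than about 70% of percent inhibition, limit read from the data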
UPR CHOP act: apoptotic UPR (CHOP) activation. CHO-CHOP luciferase reporter, luminescence; percent of tunicamycin response over DMSO baseline. activation, % at 10 µM. 330,000 compounds, 0.34% hits. AID 449763;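 active means at 10 µM dose, activation of 40% or more, normalized to positive control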
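Material: CHO-CHOP cells, stable luciferase reporter of PERK-eIF2a-CHOP signalling; quantity: 500 reporter cells seeded per well; buffer or medium: F12 medium containing 10% fetal bovine serum; compound: one dose, 10 µM in 0.5% DMSO; incubation: 6 h compound treatment, 37 °C; measured by: Steady-Glo luciferase luminescence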
TLR4-MyD88 BLA: inhibitors of human TLR4-MyD88 binding | O00206+Q99836 | HeLa CL3-4 TLR4/MyD88 BLA complementation, FRET ratio | inhibition, % at 8.4 µM | 200,000 compounds, 0.18% hits | AID 861; in the data active means inhibition above about 25%
NOD2-RIPK2 inh: NOD2-RIPK2 protein interaction inhibition | O43353 | CHO BLA complementation NOD2-RIPK2, CCF4 ratio | 360,000 compounds, 0.38% hits | inhibition, % at 4.98 µM | AID 624267; in the data active means inhibition above about 21%
Each line names hits and unclear results; the compound was inactive in the other large screens. The sample as a whole holds a higher share of hits than the screen did.

CCOC(=O)C1=C(C)n2c(s/c(=C3\C(=O)Nc4ccccc43)c2=O)=NC1c1ccc(OC)cc1 (stereo not drawn)	CHOP inh 78
COc1cccc(CC(=O)OC(C)C(=O)Nc2ncc(Cl)cc2Cl)c1 (stereo not drawn)	none (no result: CHOP inh, TLR4-MyD88 BLA)
O=c1c2ccccc2nc(-c2ccco2)n1Cc1ccccc1	none
COc1ccc(CNc2nc(C)c([N+](=O)[O-])c(C)c2C#N)cc1	none
CC(=O)OCCNc1cc(N2CCN(C)CC2)c2noc3c2c1C(=O)c1ccccc1-3	none (no result: UPR XBP1 act, UPR CHOP act)
Cn1c(=O)c2c(SCc3ccccn3)nc(CC(C)(C)C)nc2n(C)c1=O	CHOP inh 74
CN(C)C(CNC(=O)c1ccc(NS(=O)(=O)c2cccc([N+](=O)[O-])c2)cc1)c1ccco1 (stereo not drawn)	none (no result: CHOP inh, TLR4-MyD88 BLA)
CC(C)[C@@H]1Cc2[nH]c(=S)[nH]c(=O)c2[C@H](CCc2ccccc2)O1	none (no result: TLR9-MyD88 block, UPR XBP1 act, CHOP inh, UPR CHOP act, TLR4-MyD88 BLA)
Cc1c(CNCCc2ccccc2Cl)c(C(=O)O)c(C)n1-c1ccccc1	none (no result: CHOP inh, TLR4-MyD88 BLA)
CCCc1ccc(OCc2ccc(C(=O)OC)o2)c(OC)c1	CHOP inh 78
O=C(COC(=O)c1cccnc1Cl)Nc1cc(S(=O)(=O)N2CCCCCC2)ccc1Cl	none (no result: CHOP inh, TLR4-MyD88 BLA)
O=C1CCC(C(=O)N2CCN(c3ccccc3)CC2)CN1CC1CCCCC1 (stereo not drawn)	none (no result: CHOP inh, TLR4-MyD88 BLA)
O=C(CNC(=O)N1CC(=O)Nc2ccccc21)Nc1cccc(F)c1	none (no result: CHOP inh, TLR4-MyD88 BLA)
OCC1(Cc2ccccc2)CCN(Cc2cnc(-c3cccc4ccccc34)nc2)CC1	none
Cc1cc(NC(=O)CSc2nnnn2C2CCCC2)no1	none
O=C(CCCSc1nc2ccccc2c(=O)[nH]1)c1ccc(F)cc1	CHOP inh 79
CCCCC(=O)NC(c1ccccc1)c1ccc2cccnc2c1O (stereo not drawn)	none (no result: CHOP inh, TLR4-MyD88 BLA)
O=C(c1ccc2c(=O)n(Cc3ccccc3Cl)c(=S)[nH]c2c1)N1CCOCC1	none (no result: CHOP inh, TLR4-MyD88 BLA)
O=C(OCc1csc(Nc2ccccc2)n1)c1ccc(Cl)cc1	CHOP inh 74
CC[N+]1=C(C)C(C)(C)c2cc(C)ccc21	CHOP inh 73.6
CCCC1CCC(c2nc(-c3cccnc3)no2)CC1 (stereo not drawn)	CHOP inh 89
CCOc1ccc(Oc2cc(NC(=O)c3ccco3)cc([N+](=O)[O-])c2)cc1	CHOP inh 87 (no result: UPR XBP1 act, UPR CHOP act)
COc1ccc(-n2c(=O)/c(=C\c3cccs3)s/c2=C(/C#N)C(=O)N2CCN(C)CC2)cc1	CHOP inh 89.8
N#CC1=C(N)Oc2cc(O)ccc2C1c1ccccc1 (stereo not drawn)	none
Cc1ccc(-c2nc(CSCC(=O)NCCN3CCN(Cc4ccccc4)CC3)c(C)o2)cc1	CHOP inh 75
O=C(NCc1ccco1)c1ccc(Cn2c(=O)c3sccc3n(Cc3cccc(F)c3)c2=O)cc1	CHOP inh 72
Cc1ccc(S(=O)(=O)NNC2CC(=O)N(c3ccc(Br)cc3)C2=O)cc1 (stereo not drawn)	CHOP inh 73.2
COc1ccc(CCNS(=O)(=O)c2cccc3nsnc23)cc1OC	none
COc1cccc(NS(=O)(=O)c2c(C)cc(C)cc2C)c1	CHOP inh 94.9
COC(=O)CSc1nnc(-c2sc3ccccc3c2Cl)o1	CHOP inh 70
CCOc1cc2c3c(c1)C(C)CC(C)(C)N3C(=O)C2=O (stereo not drawn)	none
C(=Cc1cccnc1)c1ccncc1	none (no result: UPR XBP1 act, CHOP inh, UPR CHOP act, TLR4-MyD88 BLA)
COc1ccc(N=Cc2cc3c(cc2O)OC(N)=C(C#N)C3c2ccccc2)cc1 (stereo not drawn)	CHOP inh 80
COc1ccc(N2C(=O)CC(c3ccc(OC(C)C)cc3)C2=O)cc1 (stereo not drawn)	CHOP inh 73 (no result: TLR4-MyD88 BLA)
Cc1ccccc1N1C(=O)C(Cl)=C(N2CCCCCC2)C1=O	CHOP inh 80
CN(c1ccccc1)S(=O)(=O)c1cccc2ccccc12	none (no result: CHOP inh, TLR4-MyD88 BLA)
COc1ccc(N(CC(=O)Nc2ccc(C)c(C)c2)S(=O)(=O)c2c(C)noc2C)cc1	none (no result: CHOP inh, TLR4-MyD88 BLA)
Cc1ccc(S(=O)(=O)c2c(C)nn(C(C)(C)C)c2OC(=O)C2CCCC2)cc1	CHOP inh 77
COC(=O)COc1ccc(S(=O)(=O)NCCC2=CCCCC2)cc1Cl	none
COc1ccc(/C=C/C(=O)Nc2sc(Cc3ccccc3)c(C)c2C(N)=O)cc1	CHOP inh 75
COCC(C)n1c(SCC(=O)c2cc(C)n(C)c2C)nc2ccccc2c1=O (stereo not drawn)	none
Cc1cc(C)c2oc(-c3cccc(NC(=O)c4ccc(F)cc4)c3)nc2c1	CHOP inh 90.9
Cc1cccc(Oc2cc([N+](=O)[O-])cc3c2C(=O)Nc2ccccc2O3)c1	CHOP inh 92
CCN(CC)S(=O)(=O)c1cccc(C(=O)N/N=C/c2ccc(O)c(O)c2O)c1	none (no result: UPR XBP1 act, UPR CHOP act)
CCN1C[C@@H]2[C@@H]3C(=O)N(Cc4ccccc4)C(=O)[C@@H]3[C@](Cc3ccccc3)(C1=O)N2C(=O)c1ccc(Br)cc1	none (no result: UPR XBP1 act, CHOP inh, UPR CHOP act, TLR4-MyD88 BLA)
CCc1ccc(NS(=O)(=O)c2ccc(OC)c(C)c2)cc1	CHOP inh 85
COc1ccccc1C(=O)NC(=O)COc1cc(Cl)ccc1Cl	none (no result: CHOP inh, TLR4-MyD88 BLA)
CCOC(=O)C1=C(O)/C(=C\c2ccc(CNC(=O)C(=O)Nc3ccccc3)o2)N=C1C	none
CC(=O)C1=NOC2C(=O)N(c3ccc(Cl)cc3)C(=O)C12 (stereo not drawn)	none (no result: CHOP inh, TLR4-MyD88 BLA)
COc1cccc(/C=N/NC(=O)Cn2nc(C)c([N+](=O)[O-])c2C)c1O	none
O=S(=O)(Nc1ccccc1)c1ccc(F)cc1	none
COc1ccc(CNC(=O)Cn2nc(C(F)(F)F)c(Br)c2C)cc1	none (no result: CHOP inh, TLR4-MyD88 BLA)
C/C(=N\N)c1c(-c2ccccc2)c2cc(C)ccc2[nH]c1=O	none (no result: TLR4-MyD88 BLA)
O=S(=O)(c1cccc2nsnc12)N1CCNCC1	none (no result: CHOP inh, TLR4-MyD88 BLA)
CCOC(=O)c1cnc2ccc(OCC)cc2c1NCc1ccccc1OC	CHOP inh 82
O=C(Nc1cccc(S(=O)(=O)Nc2ccc(Cl)cc2)c1)c1ccc(Cl)nc1	CHOP inh 73
Cc1ccc(CNCC(O)(c2ccccc2)c2ccccc2)cc1	none (no result: CHOP inh, TLR4-MyD88 BLA)
COc1ccc(CCNC(=O)CCS(=O)(=O)c2cccc3nsnc23)cc1OC	CHOP inh 78
CC(=O)N(/N=C/c1cccc(C)c1)c1nc(-c2ccc(Br)cc2)cs1	CHOP inh 95
CC1CCCC(C)N1C(=O)Cn1cnc2cc([N+](=O)[O-])ccc2c1=O (stereo not drawn)	none
